Drawing on ChEMBL document CHEMBL1140516, “Dual-acting agents that possess reversing resistance and anticancer activities: Design, synthesis, MES-SA/Dx5 cell assay, and SAR of Benzyl 1,2,3,5,11,11a-hexahydro-3,3-dimethyl-1-oxo-6H-imidazo[3',4':1,2]pyridin[3,4-b]indol-2-substitutedacetates” (Bioorg Med Chem, 2007), this text covers inhibition and IC50 for 15 molecules.

Structures are written as SMILES.

One test is described as follows: Growth inhibition of doxorubicin-resistant human MES-SA/Dx5 cells at 1.0 uM after 48 hrs by MTT assay. The settings on record: MES-SA/Dx5, 48 h. It is filed as functional. The method, boiled down:
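Exponential-phase MES-SA/Dx5 cells were seeded at 1×10^5/mL in McCoy's 5A with 10% FCS and penicillin/streptomycin on poly-L-lysine-coated wells and preincubated 4 h at 37 °C under 5% CO2. Compound was added in medium as a 1 µmol/L solution and cells were grown 48 h. In the MTT read-out, DMSO-dissolved formazan absorbance was measured. Inhibition% = 1 − (drug−blank)/(control−blank), with untreated cells as control and a cell-free blank.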
Background: Tetrazolium assays rely on reduction of a dye to a coloured formazan, in cell work by metabolically active cells.
For orientation: inhibition means the share of the control response that was lost under treatment. A higher inhibition goes with strong suppression. In the case of `CCC(C)[C@@H](C(=O)OCc1ccccc1)N1C(=O)[C@@H]2Cc3c([nH]c4ccccc34)CN2C1(C)C` (stereo partly specified), the inhibition at 1 µM came to 0%. Same read-out and setting: the value for `CC1(C)N2Cc3[nH]c4ccccc4c3C[C@H]2C(=O)N1[C@@H](CC(N)=O)C(=O)OCc1ccccc1` was 0%.

For `CC1(C)N2Cc3[nH]c4ccccc4c3C[C@H]2C(=O)N1[C@@H](COCc1ccccc1)C(=O)OCc1ccccc1`, 1 µM produced 0% inhibition. On to `CC1(C)N(CC(=O)OCc2ccccc2)C(=O)[C@@H]2Cc3c([nH]c4ccccc34)CN21`, for which the inhibition at 1 µM was determined as 0%. The same measure, in the same setting: the value for `CC1(C)N2Cc3[nH]c4ccccc4c3C[C@H]2C(=O)N1[C@@H](CCC(N)=O)C(=O)OCc1ccccc1` was 0%; that for `C[C@@H](C(=O)OCc1ccccc1)N1C(=O)[C@@H]2Cc3c([nH]c4ccccc34)CN2C1(C)C` was 0%; that for `CC(C)[C@@H](C(=O)OCc1ccccc1)N1C(=O)[C@@H]2Cc3c([nH]c4ccccc34)CN2C1(C)C` was 0%.

The molecule `CC(C)C[C@@H](C(=O)OCc1ccccc1)N1C(=O)[C@@H]2Cc3c([nH]c4ccccc34)CN2C1(C)C` had an inhibition at 1 µM of 38.9%.

For the molecule `CC1(C)N2Cc3[nH]c4ccccc4c3C[C@H]2C(=O)N1[C@@H](Cc1c[nH]c2ccccc12)C(=O)OCc1ccccc1`, the inhibition at 1 µM worked out at 0%. Still for that read-out and setting: the value for `CC1(C)N2Cc3[nH]c4ccccc4c3C[C@H]2C(=O)N1[C@@H](CCC(=O)OCc1ccccc1)C(=O)OCc1ccccc1` was 13.4%.

Consider `CC1(C)N2Cc3[nH]c4ccccc4c3C[C@H]2C(=O)N1[C@@H](Cc1ccccc1)C(=O)OCc1ccccc1`, for which the inhibition at 1 µM turned out to be 31.2%. On the same count and under the same terms, the value for `CC1(C)N2Cc3[nH]c4ccccc4c3C[C@H]2C(=O)N1[C@@H](CCCCNC(=O)OCc1ccccc1)C(=O)OCc1ccccc1` was 0%; that for `CC1(C)N2Cc3[nH]c4ccccc4c3C[C@H]2C(=O)N1[C@@H](CC(=O)OCc1ccccc1)C(=O)OCc1ccccc1` was 31.2%; that for `CC1(C)N2Cc3[nH]c4ccccc4c3C[C@H]2C(=O)N1[C@@H](Cc1ccc(O)cc1)C(=O)OCc1ccccc1` was 0%.

A short description of the next test: Growth inhibition of doxorubicin-sensitive human MES-SA cells after 48 hrs by MTT assay. It is filed as functional, cell-based.
Conditions: not given
The method, boiled down: (§1)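 MES-SA or MES-SA/Dx5 cells in exponential growth were seeded at 1×10^5/mL in McCoy's 5A with 10% FCS, penicillin and streptomycin on poly-L-lysine-coated plates and held 4 h at 37 °C, 5% CO2. Doxorubicin was then added at final 0.04–10.00 µM (serial halving) for 48 h. Read-out was MTT, with dried formazan dissolved in DMSO and absorbance read. Survival% = (treated−blank)/(control−blank), and IC50 was taken from the survival–concentration plot.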
Usually IC50 stands for the concentration at which inhibition is half-maximal. Low readings indicate inhibition by little substance, high ones a need for much substance. `COc1cccc2c1C(=O)c1c(O)c3c(c(O)c1C2=O)C[C@@](O)(C(=O)CO)C[C@@H]3O[C@H]1C[C@H](N)[C@H](O)[C@H](C)O1` [DOXORUBICIN] came in with an IC50 of 347 nM.

A further test in a line: Growth inhibition of doxorubicin-resistant human MES-SA/Dx5 cells after 48 hrs by MTT assay. In kind it is functional, cell-based. The settings on record: MES-SA/Dx5, 48 h. The method, boiled down: as §1
On to `COc1cccc2c1C(=O)c1c(O)c3c(c(O)c1C2=O)C[C@@](O)(C(=O)CO)C[C@@H]3O[C@H]1C[C@H](N)[C@H](O)[C@H](C)O1` [DOXORUBICIN], for which half-maximal inhibition (IC50) required 1550 nM.
